Experimental data reported in article PMC3562655 (Journal of bone and mineral research : the official journal …, 2013).

Columns and labels:
[1] = test system: Phospho1^-/- VSMCs; assay: Calcification assay, Alizarin Red staining of Phospho1-/- VSMCs; assay type: cell-based, mouse; conditions: 21 days, β-glycerophosphate, inhibitor 30 μmol/L
Procedure, shortened: (§1)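 Aortic VSMCs from WT, Enpp1-/- or Phospho1-/- mice were isolated by collagenase digestion and grown in triplicate for 21 days. Medium was α-MEM with 50 µg/mL ascorbic acid plus 2.5 mmol/L β-glycerophosphate (all genotypes) or 3 mmol/L sodium phosphate (WT), changed every second day. Test compound (DMSO; final 30 µmol/L), alone or combined, was added at each change. Staining used 2% Alizarin Red (pH 4.2, 30 min RT), then 10% cetylpyridinium chloride extraction, absorbance read. Values are % of vehicle control, mean ± S.E.M.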

[2] = target: T1, ENPP1 (Homo sapiens, UniProt P22413); conditions: cited from earlier work
T1 sequence (P22413 98-925 limits assumed): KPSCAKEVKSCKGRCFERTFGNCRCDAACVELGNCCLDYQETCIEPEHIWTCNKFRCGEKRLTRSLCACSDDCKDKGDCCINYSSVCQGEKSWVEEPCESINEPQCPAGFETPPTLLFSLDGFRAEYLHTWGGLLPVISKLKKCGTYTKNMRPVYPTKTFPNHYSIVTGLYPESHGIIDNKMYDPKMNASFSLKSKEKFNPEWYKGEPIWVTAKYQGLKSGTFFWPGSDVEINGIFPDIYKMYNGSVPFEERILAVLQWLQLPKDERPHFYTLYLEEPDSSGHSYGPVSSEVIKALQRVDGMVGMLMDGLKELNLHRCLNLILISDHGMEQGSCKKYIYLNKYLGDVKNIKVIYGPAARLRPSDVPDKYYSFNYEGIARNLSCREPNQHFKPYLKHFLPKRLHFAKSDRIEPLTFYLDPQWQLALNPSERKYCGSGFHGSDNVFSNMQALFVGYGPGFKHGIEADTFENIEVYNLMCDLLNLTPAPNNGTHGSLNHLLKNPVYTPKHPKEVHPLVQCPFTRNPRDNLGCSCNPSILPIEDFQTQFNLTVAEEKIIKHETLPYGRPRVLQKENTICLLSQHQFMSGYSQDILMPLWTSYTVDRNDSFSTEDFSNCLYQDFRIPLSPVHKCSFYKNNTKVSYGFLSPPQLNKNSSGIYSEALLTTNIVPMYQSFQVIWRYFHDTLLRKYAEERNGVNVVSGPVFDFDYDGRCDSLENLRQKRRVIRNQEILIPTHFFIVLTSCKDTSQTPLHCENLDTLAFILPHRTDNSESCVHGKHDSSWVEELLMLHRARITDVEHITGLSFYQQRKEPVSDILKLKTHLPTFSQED

[3] = test system: Enpp1^-/- VSMCs; assay: Calcification assay, Alizarin Red staining of Enpp1-/- VSMCs; assay type: cell-based, mouse; conditions: 21 days, β-glycerophosphate, inhibitor 30 μmol/L
Procedure, shortened: as §1

[4] = target: T2, purified recombinant human PHOSPHO1 (Homo sapiens, UniProt Q8TCT1); assay: PHOSPHO1 inhibition, Biomol Green colorimetric phosphate release assay; assay type: biochemical; conditions: for IC50: pH 6.7, 60 min room temperature
T2 sequence (Q8TCT1 1-292 isoform Q8TCT1-3): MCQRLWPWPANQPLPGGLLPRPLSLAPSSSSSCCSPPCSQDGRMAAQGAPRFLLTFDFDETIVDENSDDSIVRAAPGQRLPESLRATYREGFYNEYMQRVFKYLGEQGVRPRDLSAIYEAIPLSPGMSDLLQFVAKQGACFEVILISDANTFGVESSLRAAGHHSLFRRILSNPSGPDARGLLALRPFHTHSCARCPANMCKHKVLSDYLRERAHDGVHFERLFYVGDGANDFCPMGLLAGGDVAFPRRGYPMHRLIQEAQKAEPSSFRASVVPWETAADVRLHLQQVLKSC

[5] = target: T3, PHOSPHO1 (Homo sapiens, UniProt Q8TCT1); assay: Mechanism of PHOSPHO1 inhibition, double reciprocal plots; assay type: biochemical
T3 sequence (Q8TCT1 1-292 isoform Q8TCT1-3): T2 sequence (Q8TCT1 1-292 isoform Q8TCT1-3)

[6] = target: T4, TNAP (Homo sapiens, UniProt P05186); conditions: ref Ciancaglini et al. (2010), 25, 42; cited from earlier work
T4 sequence (P05186 18-502 limits assumed): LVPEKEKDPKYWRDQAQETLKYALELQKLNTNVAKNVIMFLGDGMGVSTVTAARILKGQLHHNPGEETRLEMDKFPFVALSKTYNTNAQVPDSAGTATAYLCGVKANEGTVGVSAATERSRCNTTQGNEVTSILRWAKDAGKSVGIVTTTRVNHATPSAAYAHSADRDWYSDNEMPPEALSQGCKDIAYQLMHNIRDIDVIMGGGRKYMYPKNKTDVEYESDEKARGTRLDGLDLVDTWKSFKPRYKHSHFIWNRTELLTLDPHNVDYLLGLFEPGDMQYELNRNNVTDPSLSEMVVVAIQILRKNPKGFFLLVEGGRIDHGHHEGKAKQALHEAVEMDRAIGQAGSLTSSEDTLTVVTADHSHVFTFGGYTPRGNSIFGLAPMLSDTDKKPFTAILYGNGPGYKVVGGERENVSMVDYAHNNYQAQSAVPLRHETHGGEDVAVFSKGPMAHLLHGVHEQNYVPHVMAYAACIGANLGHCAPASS

[7] = test system: WT VSMCs; assay: Calcification assay, Alizarin Red staining of WT VSMCs; assay type: cell-based, mouse
Procedure, shortened: as §1

[8] = test system: Phospho1^-/- chondrocytes; assay: Mineralization of Phospho1-/- chondrocytes; assay type: cell-based; conditions: not shown

Ki [5] [nM] | nature of the PHOSPHO1 inhibition ([5]; double reciprocal plots versus P-Etn) | IC50 ([4]; P-Cho IC50, substrate P-Cho 62.5 μmol/L) [nM] | IC50 ([4]; P-Etn IC50, substrate P-Etn 62.5 μmol/L) [nM] | Compound | effect on mineralization in words [1] | cross-inhibition of ENPP1 [2] | effect on mineralization in words [3] | inhibition of PHOSPHO1 in point experiments ([4]; inhibitor 1, 10, 30 μmol/L, substrates P-Etn and P-Cho) | inhibition of TNAP activity [6] | toxicity to smooth muscle cells observed in the mineralization studies [7] | effect on mineralization in words ([7]; WT VSMCs, 21 days, inhibitor 30 μmol/L) | inhibition of ENPP1 activity ([2]; ref Ciancaglini et al. (2010), 25, 42) | mineralization of Phospho1-/- chondrocytes [8]
 |  |  |  | COc1ccc(OC)c(S(=O)(=O)Nc2cnc3ccccc3c2)c1 [MLS-0038949] | significantly inhibited mineralization | does not cross-inhibit | strongly reduced mineralization | selectively inhibits TNAP, but not PHOSPHO1 |  |  |  |  | 
160 ± 30 | competitive | 60 ± 10 | 70 ± 10 | Cc1c(OCC(F)(F)F)ccnc1C[S+]([O-])c1nc2ccccc2[nH]1 (stereo not shown) [Lansoprazole] |  |  |  |  | partially inhibits | showed toxicity to smooth muscle cells | significantly inhibited mineralization | partially inhibits | inhibited mineralization
